Laboratory results published in ChEMBL document CHEMBL1140910, “Fluorinated benzyloxyphenyl piperidine-4-carboxamides with dual function against thrombosis: inhibitors of factor Xa and platelet aggregation” (J Med Chem, 2009).
Calls of active or inactive are those of the source. The rule behind the calls is not given here.

What was measured:
[1] = tested on: Platelet; assay: Inhibition of ADP-induced platelet aggregation in human platelet rich plasma; assay type: functional
In short: (§1)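 Citrated human venous blood spun 800 rpm 15 min at 21 °C for PRP, platelets adjusted to 230000 µL-1 with PPP. PRP preincubated with compound (final 10 µM–1 mM, 0.5% DMSO) 5 min at 37 °C with stirring, then 10 µM final ADP or epinephrine. Turbidimetric (Born) transmittance at 640 nm over 5 min. IC50 from sigmoid fit, ≥3 determinations in duplicate, mean ± SEM.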

[2] = target: T1, Coagulation factor X (Homo sapiens, UniProt P00742); assay: Inhibition of human factor 10a by amydolitic assay
T1 sequence (P00742 41-179 limits assumed): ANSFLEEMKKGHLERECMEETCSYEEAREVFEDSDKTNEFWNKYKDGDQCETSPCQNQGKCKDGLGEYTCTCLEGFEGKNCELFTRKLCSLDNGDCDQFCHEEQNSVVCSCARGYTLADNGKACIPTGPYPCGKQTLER
T1 sequence (P00742 235-488 limits assumed): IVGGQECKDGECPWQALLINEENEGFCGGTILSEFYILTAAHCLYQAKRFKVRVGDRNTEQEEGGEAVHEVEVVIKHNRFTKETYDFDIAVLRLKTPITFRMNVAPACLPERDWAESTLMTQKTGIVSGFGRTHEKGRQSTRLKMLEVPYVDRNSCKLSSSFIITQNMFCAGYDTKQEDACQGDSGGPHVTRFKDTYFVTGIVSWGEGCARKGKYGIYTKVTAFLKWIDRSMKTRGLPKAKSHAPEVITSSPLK
In short: (§2)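 Human factor Xa (2 nM) in 10 mM Tris pH 8, 0.15 M NaCl, 0.1% PEG 6000, preincubated 30 min at 25 °C with compound (final 10 nM–0.25 mM, ≤2% DMSO). Started with 0.04 mM S-2765; p-nitroanilide release at 405 nm for 5 min, 25 °C. Initial velocities give IC50 (≥3 determinations), Ki by Cheng-Prusoff.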

[3] = target: Prothrombin (Bos taurus, UniProt P00735); assay: Inhibition of bovine factor 2a by amydolitic assay
In short: (§3)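 Bovine thrombin (0.41 U/mL) in 10 mM Tris pH 8 with 0.15 M NaCl and 0.1% PEG 6000, compound (final 10 nM–0.25 mM, ≤2% DMSO) for 30 min at 25 °C, then 0.050 mM S-2238.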

[4] = tested on: Platelet; assay: Inhibition of epinephrine-induced platelet aggregation in human platelet rich plasma; assay type: functional; in short: as §1
[5] = target: T1, Coagulation factor X; assay: Inhibition of human factor 10a at 250 uM by amydolitic assay; in short: as §2
[6] = target: Prothrombin (Bos taurus) (UniProt P00735); assay: Inhibition of bovine factor 2a at 250 uM by amydolitic assay; in short: as §3
[7] = species on record: Bos taurus; assay: Inhibition of bovine alpha-chymotrypsin at 250 uM by amydolitic assay
In short: (§4)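 Bovine α-chymotrypsin (0.4 µg/mL) in 50 mM Tris pH 7.5 with 50 mM CaCl2, incubated with compound (final 10 nM–0.25 mM) or DMSO 10 min at 25 °C. Substrate 0.185 mM N-succinyl-Ala-Ala-Pro-Phe-p-nitroanilide added; 405 nm read 5 min at 25 °C. Initial-rate IC50 (≥3 determinations) converted to Ki by Cheng-Prusoff.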

[8] = tested on: Plasma; assay: Anticoagulant activity in human plasma assessed as concentration required to double the activated partial thromboplastin time; assay type: functional
In short: (§5)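 Pooled lyophilized human plasma with aPTT reagent and 0.025 mol/L CaCl2; inhibitor or solvent at increasing concentrations incubated with plasma 3 min at 37 °C. Clotting time read on a coagulometer against control plasma, triplicate measurements; concentration giving 2-fold aPTT prolongation calculated from concentration-response curves.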

[9] = Inhibition of bovine alpha-chymotrypsin by amydolitic assay; parameters: species or system Bos taurus; in short: as §4
[10] = tested on: Plasma; assay: Anticoagulant activity in human plasma assessed as effect on double the activated partial thromboplastin time upto 1 mM; assay type: functional, cell-free; in short: as §5

Row | IC50 [1] [µM] | Ki [2] [µM] | Ki [3] [µM] | IC50 [4] [µM] | inhibition [5] [%] | inhibition [6] [%] | inhibition [7] [%] | Ki [9] [µM] | Structure (SMILES) | 2PT [8] [µM] | Activity [10]
1 | 400 | 5.2 | 40.4 | 244 |  |  |  |  | N=C(N)N1CCC(C(=O)Nc2cccc(OCc3ccc(-c4ccccc4)cc3)c2)CC1 |  | 
2 | > 1000 | 2 | 31.3 |  |  |  |  |  | N=C(N)N1CCCC(C(=O)Nc2cccc(OCc3ccc(-c4ccccc4)cc3)c2)C1 (centres undefined) |  | 
3 | 76.7 | 0.666 |  |  |  | < 30 | < 30 |  | O=C(Nc1cccc(OCc2ccc(-c3cc(F)c(F)c(F)c3)cc2)c1)C1CCNCC1 |  | 
4 | 116 |  |  | 90 | < 30 | < 30 |  |  | O=C(Nc1ccc(OCc2ccc(F)cc2)cc1)C1CCCNC1 (centres undefined) |  | 
5 | 103 | 260 |  | 70 |  | < 30 |  |  | O=C(Nc1cccc(OCc2ccc(F)cc2)c1)C1CCCNC1 (centres undefined) |  | 
6 | 62.7 | 0.767 |  |  |  | < 30 | < 30 |  | O=C(Nc1cccc(OCc2ccc(-c3ccccc3F)cc2)c1)C1CCNCC1 |  | 
7 |  | 1.45 |  |  |  | < 30 | < 30 |  | O=C(Nc1cccc(OCc2ccc(-c3c(F)cccc3F)cc2)c1)C1CCNCC1 |  | 
8 | 35 | 3.87 |  | 19 |  | < 30 | < 30 |  | O=C(Nc1cccc(OCc2ccc(-c3ccc(F)cc3)cc2)c1)C1CCNCC1 |  | 
9 |  | 0.548 |  |  |  | < 30 |  | 60 | O=C(Nc1cccc(OCc2ccc(-c3cccc(F)c3F)cc2)c1)C1CCNCC1 |  | 
10 | 85 |  |  | 43 | < 30 | < 30 |  |  | CCCCCCOc1ccc(NC(=O)C2CCCNC2)cc1 (centres undefined) |  | 
11 | 34.7 | 0.177 |  | 14.4 |  | < 30 |  | 31 | O=C(Nc1cccc(OCc2ccc(-c3cccc(F)c3)cc2)c1)C1CCNCC1 | 205 | 

Further lines, the compound ahead of its results:

Row | Structure (SMILES) | IC50 [1] [µM] | Ki [2] [µM] | Ki [3] [µM] | IC50 [4] [µM] | inhibition [5] [%] | inhibition [6] [%] | inhibition [7] [%] | Ki [9] [µM] | 2PT [8] [µM] | Activity [10]
12 | CCCCCCOc1cccc(NC(=O)C2CCCNC2)c1 (centres undefined) | 113 |  |  |  | < 30 | < 30 |  |  |  | 
13 | O=C(Nc1ccc(OCc2ccc(F)cc2)cc1)C1CCNCC1 | 121 |  |  | 93 | < 30 | < 30 |  |  |  | 
14 | N=C(N)N1CCC(C(=O)Nc2cccc(OCc3ccc(F)cc3)c2)CC1 | 768 | 33.8 | 20.8 |  |  |  |  |  |  | 
15 | COc1ccc(NC(=O)C2CCCNC2)cc1 (centres undefined) | 983 |  |  |  |  |  |  |  |  | 
16 | O=C(Nc1cccc(OCc2ccc(-c3ccccc3)cc2)c1)C1CCNCC1 | 111 | 1 |  | 54 |  | < 30 |  |  |  | 
17 | N=C(N)N1CCCC(C(=O)Nc2cccc(OCc3ccc(F)cc3)c2)C1 (centres undefined) | 274 | 57 | 160 |  |  |  |  |  |  | 
18 | O=C(Nc1cccc(OCc2ccccc2)c1)C1CCCNC1 (centres undefined) | 128 |  |  |  | < 30 | < 30 |  |  |  | 
19 | O=C(Nc1ccc(OCc2ccc(-c3ccccc3)cc2)cc1)C1CCNCC1 | 135 | 126 |  |  |  | < 30 |  |  |  | 
20 | O=C(Nc1cccc(OCc2ccc(F)cc2)c1)C1CCNCC1 | 68 |  |  | 36 | < 30 | < 30 |  |  |  | 
21 | O=C(Nc1cccc(OCc2ccc(-c3cc(F)cc(F)c3)cc2)c1)C1CCNCC1 | 27.8 | 0.13 |  | 17 |  | < 30 |  | 60.3 | 190 | 
22 | O=C(Nc1cccc(OCc2ccc(-c3ccc(C(F)(F)F)cc3)cc2)c1)C1CCNCC1 | 65.7 | 0.057 |  |  |  | < 30 | < 30 |  | 140 | 
23 | O=C(Nc1cccc(OCc2ccccc2)c1)C1CCNCC1 | 229 |  |  |  | < 30 | < 30 |  |  |  | inactive
24 | O=C(Nc1ccc(OCc2ccc(-c3ccccc3)cc2)cc1)C1CCCNC1 (centres undefined) | 125 |  |  |  | < 30 | < 30 |  |  |  | 
25 | O=C(Nc1cccc(OCc2ccc(-c3ccccc3)cc2)c1)C1CCCNC1 (centres undefined) | 153 | 2.5 |  | 87 |  | < 30 |  |  |  | 
26 | O=C(Nc1cccc(OCc2ccc(-c3c(F)cc(F)cc3F)cc2)c1)C1CCNCC1 |  | 9.47 | 26.7 |  |  |  | < 30 |  |  | 
27 | O=C(Nc1cccc(OCc2ccc(-c3ccc(F)cc3F)cc2)c1)C1CCNCC1 | 98.8 | 0.512 | 54 |  |  |  | < 30 |  |  | 
28 | O=C(Nc1cccc(OCc2ccc(-c3cc(F)ccc3F)cc2)c1)C1CCNCC1 |  | 1.27 |  |  |  | < 30 | < 30 |  |  | 
